Measured values: ChEMBL document CHEMBL2321871, “A novel class of oral direct renin inhibitors: highly potent 3,5-disubstituted piperidines bearing a tricyclic p3-p1 pharmacophore” (J Med Chem, 2013)

Key:
[1] = biological target: T1, Renin (Homo sapiens, UniProt P00797); test: Inhibition of human recombinant renin using fluorescence-quenched (RE(EDANS)IHPFHLVIHTK(Dabcyl)R as substrate incubated for 1 hr prior to substrate addition measured after 1 hr by fluorescence polarization assay
T1 sequence (P00797 whole entry): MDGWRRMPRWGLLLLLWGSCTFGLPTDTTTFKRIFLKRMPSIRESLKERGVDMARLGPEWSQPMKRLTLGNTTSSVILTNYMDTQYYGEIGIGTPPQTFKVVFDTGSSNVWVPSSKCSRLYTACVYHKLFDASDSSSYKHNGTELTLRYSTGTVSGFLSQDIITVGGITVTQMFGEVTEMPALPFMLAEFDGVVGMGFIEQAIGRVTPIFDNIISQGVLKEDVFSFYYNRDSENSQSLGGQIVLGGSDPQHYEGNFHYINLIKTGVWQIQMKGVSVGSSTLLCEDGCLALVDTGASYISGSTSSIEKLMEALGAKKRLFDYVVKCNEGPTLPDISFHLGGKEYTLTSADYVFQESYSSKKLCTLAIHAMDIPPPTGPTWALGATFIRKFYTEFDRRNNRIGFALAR

[2] = test system: Rattus norvegicus; test: Antihypertensive activity in po dosed telemetered hypertensive double-transgenic rat model expressing human renin and angiotensinogen assessed as reduction of mean arterial blood pressure; format: functional, organism-based; conditions: Artery
How it was run: (§1)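 Telemetered hypertensive double-transgenic rats given a single oral dose (6 or 30 mg/kg); mean arterial blood pressure monitored for maximal reduction from pre-treatment baseline and time to 50% recovery to baseline.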

[3] = biological target: T2, Renin (Homo sapiens) (UniProt P00797); test: Inhibition of human recombinant renin using fluorescence-quenched (RE(EDANS)IHPFHLVIHTK(Dabcyl)R as substrate at 100 uM incubated for 1 hr prior to substrate addition measured after 1 hr by fluorescence polarization assay
T2 sequence (whole entry): T1 sequence (P00797 whole entry)

[4] = biological target: T1, Renin; test: Inhibition of human plasma renin
[5] = test system: Rattus norvegicus; test: Antihypertensive activity in telemetered hypertensive double-transgenic rat model expressing human renin and angiotensinogen assessed as reduction of mean arterial blood pressure at 6 mg/kg, po; format: functional, Artery; how it was run: as §1
[6] = test system: Rattus norvegicus; test: Antihypertensive activity in telemetered hypertensive double-transgenic rat model expressing human renin and angiotensinogen assessed as reduction of mean arterial blood pressure at 30 mg/kg, po; format: functional, Artery; how it was run: as §1
[7] = test system: Rattus norvegicus; test: Antihypertensive activity in telemetered hypertensive double-transgenic rat model expressing human renin angiotensinogen assessed as time required for 50 % recovery at 30 mg/kg, po; format: functional; how it was run: as §1
[8] = test system: Rattus norvegicus; test: Antihypertensive activity in telemetered hypertensive double-transgenic rat model expressing human renin angiotensinogen assessed as time required for 50 % recovery at 6 mg/kg, po; format: functional; how it was run: as §1
[9] = AUC (0 to 24 hrs) in Sprague-Dawley rat at 6 mg/kg, po by HPLC analysis; format: ADME, organism-based; set-up: time < 24 hr, dose 6 mg/kg, route oral; conditions: plasma
How it was run: (§2)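 Fed Sprague–Dawley rats dosed at 2 mg/kg i.v. and 6 mg/kg p.o.; plasma levels followed over 24 h to derive oral AUC(0-24 h), Cmax, t1/2, plasma clearance, Vdss and oral bioavailability.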

[10] = Cmax in Sprague-Dawley rat at 6 mg/kg, po by HPLC analysis; format: ADME, organism-based; set-up: dose 6 mg/kg, route oral; conditions: in vivo; how it was run: as §2
[11] = Volume of distribution at steady state in Sprague-Dawley rat at 2 mg/kg, iv and 6 mg/kg, po by HPLC analysis; format: ADME, organism-based; conditions: in vivo, read-out: Vdss; how it was run: as §2
[12] = Plasma clearance in Sprague-Dawley rat at 2 mg/kg, iv and 6 mg/kg, po by HPLC analysis; format: ADME, organism-based; how it was run: as §2
[13] = Half life in Sprague-Dawley rat at 2 mg/kg, iv and 6 mg/kg, po by HPLC analysis; format: ADME, organism-based; conditions: in vivo; how it was run: as §2
[14] = Oral bioavailability in Sprague-Dawley rat at 6 mg/kg by HPLC analysis; format: ADME, organism-based; conditions: in vivo; how it was run: as §2
[15] = biological target: Cytochrome P450 3A4 (Homo sapiens, UniProt P08684); test: Time dependent inhibition of CYP3A4 (unknown origin); format: ADME; conditions: TDE = time-dependent effect
Cytochrome P450 3A4, sequence (P08684 whole entry): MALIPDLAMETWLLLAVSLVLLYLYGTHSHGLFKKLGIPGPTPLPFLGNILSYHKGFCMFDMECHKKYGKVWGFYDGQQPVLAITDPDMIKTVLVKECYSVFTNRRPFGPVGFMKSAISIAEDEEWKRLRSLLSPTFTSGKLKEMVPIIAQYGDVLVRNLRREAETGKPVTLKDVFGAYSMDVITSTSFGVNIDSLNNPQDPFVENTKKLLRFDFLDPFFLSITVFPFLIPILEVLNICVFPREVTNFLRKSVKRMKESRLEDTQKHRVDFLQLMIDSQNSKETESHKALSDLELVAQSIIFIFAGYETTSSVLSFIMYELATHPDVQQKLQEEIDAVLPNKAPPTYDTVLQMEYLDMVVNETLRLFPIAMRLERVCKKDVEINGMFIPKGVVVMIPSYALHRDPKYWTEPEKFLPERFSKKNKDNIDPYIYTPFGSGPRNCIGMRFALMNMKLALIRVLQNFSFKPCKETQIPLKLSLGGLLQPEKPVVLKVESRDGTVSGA

[16] = biological target: T3, Beta-secretase 2 (Homo sapiens, UniProt Q9Y5Z0); test: Inhibition of human recombinant BACE2 expressed in baculovirus-infected SF9 cells using fluorescence-quenched RE(EDANS)-EVNLDAEF-K(DABSYL)-R as substrate incubated for 1 hr prior to substrate addition measured after 1 hr by fluorescence polarization assay
T3 sequence (Q9Y5Z0 whole entry): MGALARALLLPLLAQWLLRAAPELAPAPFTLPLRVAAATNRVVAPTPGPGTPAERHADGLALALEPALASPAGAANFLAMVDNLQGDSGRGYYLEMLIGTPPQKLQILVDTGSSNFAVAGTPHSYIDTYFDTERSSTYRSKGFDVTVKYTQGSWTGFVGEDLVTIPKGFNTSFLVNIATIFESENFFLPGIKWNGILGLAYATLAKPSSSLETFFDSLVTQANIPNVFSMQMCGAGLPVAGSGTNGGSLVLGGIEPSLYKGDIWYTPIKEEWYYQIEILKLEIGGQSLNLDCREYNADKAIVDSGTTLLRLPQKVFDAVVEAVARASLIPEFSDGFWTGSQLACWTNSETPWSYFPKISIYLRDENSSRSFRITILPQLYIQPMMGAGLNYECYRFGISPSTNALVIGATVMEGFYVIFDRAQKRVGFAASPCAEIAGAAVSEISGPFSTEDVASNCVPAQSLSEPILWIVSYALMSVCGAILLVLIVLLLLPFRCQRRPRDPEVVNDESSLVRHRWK

[17] = biological target: Beta-secretase 1 (Homo sapiens, UniProt P56817); test: Inhibition of human recombinant BACE1 expressed in baculovirus-infected SF9 cells using fluorescence-quenched RE(EDANS)-EVNLDAEF-K(DABSYL)-R as substrate incubated for 1 hr prior to substrate addition measured after 1 hr by fluorescence polarization assay
Beta-secretase 1, sequence (P56817 whole entry): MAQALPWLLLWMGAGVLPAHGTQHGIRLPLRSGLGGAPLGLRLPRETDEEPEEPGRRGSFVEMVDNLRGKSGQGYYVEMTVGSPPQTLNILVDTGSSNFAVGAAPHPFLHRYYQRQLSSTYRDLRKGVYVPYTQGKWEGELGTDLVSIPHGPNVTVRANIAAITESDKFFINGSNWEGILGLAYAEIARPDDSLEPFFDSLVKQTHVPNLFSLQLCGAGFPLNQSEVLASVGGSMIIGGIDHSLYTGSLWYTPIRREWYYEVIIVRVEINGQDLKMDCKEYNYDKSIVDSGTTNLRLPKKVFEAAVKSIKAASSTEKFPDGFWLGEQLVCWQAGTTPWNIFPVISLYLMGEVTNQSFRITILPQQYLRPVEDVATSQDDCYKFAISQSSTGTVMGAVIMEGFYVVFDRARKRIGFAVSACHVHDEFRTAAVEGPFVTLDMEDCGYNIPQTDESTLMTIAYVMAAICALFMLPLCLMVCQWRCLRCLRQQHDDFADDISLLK

[18] = biological target: T4, Cathepsin E (Homo sapiens, UniProt P14091); test: Inhibition of human recombinant cathepsin E expressed in Escherichia coli using fluorescence-quenched Ac-E-D(EDANS)-KPILFFRLG-K(Dabcyl)-E-Amid as substrate incubated for 1 hr prior to substrate addition measured after 1 hr by fluorescence polarization assay
T4 sequence (P14091 whole entry): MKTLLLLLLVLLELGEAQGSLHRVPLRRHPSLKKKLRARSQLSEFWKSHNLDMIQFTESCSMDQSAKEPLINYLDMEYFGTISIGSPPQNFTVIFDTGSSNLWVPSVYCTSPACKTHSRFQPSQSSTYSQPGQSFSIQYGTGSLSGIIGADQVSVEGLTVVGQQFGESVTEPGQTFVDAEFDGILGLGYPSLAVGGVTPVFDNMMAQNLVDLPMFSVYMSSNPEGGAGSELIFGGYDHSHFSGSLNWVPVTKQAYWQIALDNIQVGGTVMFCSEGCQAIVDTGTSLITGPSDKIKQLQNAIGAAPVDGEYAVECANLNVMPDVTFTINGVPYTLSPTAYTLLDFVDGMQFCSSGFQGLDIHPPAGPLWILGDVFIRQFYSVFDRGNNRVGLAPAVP

[19] = biological target: Cathepsin D (Homo sapiens, UniProt P07339); test: Inhibition of human recombinant cathepsin D expressed in baculovirus-infected SF9 cells using fluorescence-quenched Ac-E-D(EDANS)-KPILFFRLG-K(Dabcyl)-E-Amid as substrate incubated for 1 hr prior to substrate addition measured after 1 hr by fluorescence polarization assay
Cathepsin D, sequence (P07339 65-162 limits assumed): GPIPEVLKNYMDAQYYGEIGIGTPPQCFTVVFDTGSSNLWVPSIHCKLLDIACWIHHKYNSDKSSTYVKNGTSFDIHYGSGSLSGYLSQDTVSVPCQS
Cathepsin D, sequence (P07339 169-412 limits assumed): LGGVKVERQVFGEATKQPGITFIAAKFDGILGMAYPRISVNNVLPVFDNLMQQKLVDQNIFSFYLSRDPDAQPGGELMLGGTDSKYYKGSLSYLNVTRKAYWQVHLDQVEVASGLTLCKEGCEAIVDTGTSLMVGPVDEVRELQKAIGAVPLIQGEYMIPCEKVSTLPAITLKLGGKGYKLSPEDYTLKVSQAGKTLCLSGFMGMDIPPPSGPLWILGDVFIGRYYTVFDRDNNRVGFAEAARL

[20] = biological target: T5, Gastricsin (Homo sapiens, UniProt P20142); test: Inhibition of human recombinant pepsin C expressed in Escherichia coli using fluorescence-quenched Dabcyl-E-R-Nle-F-L-S-F-P-EDANS as substrate incubated for 1 hr prior to substrate addition measured after 1 hr by fluorescence polarization assay
T5 sequence (P20142 whole entry): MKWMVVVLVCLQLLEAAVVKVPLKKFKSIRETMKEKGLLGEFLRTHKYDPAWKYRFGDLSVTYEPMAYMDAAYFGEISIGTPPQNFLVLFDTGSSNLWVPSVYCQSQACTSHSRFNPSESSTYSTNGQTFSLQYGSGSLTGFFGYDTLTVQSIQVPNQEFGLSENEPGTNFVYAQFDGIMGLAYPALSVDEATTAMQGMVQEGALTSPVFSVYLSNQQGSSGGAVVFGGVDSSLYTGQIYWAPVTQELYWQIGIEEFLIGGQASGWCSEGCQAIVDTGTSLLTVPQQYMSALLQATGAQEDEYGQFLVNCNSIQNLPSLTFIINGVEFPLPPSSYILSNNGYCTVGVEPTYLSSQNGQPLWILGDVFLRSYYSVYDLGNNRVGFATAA

[21] = Inhibition of human recombinant pepsin A expressed in Escherichia coli using fluorescence-quenched Dabcyl-E-R-Nle-F-L-S-F-P-EDANS as substrate incubated for 1 hr prior to substrate addition measured after 1 hr by fluorescence polarization assay
[22] = biological target: T1, Renin; test: Binding affinity to human recombinant renin by NMR titration analysis

For `Cc1ccc(S(=O)(=O)N[C@@H]2CNC[C@H](C(=O)NCC(c3ccccc3)c3ccccc3)C2)cc1`, the IC50 [1] was greater than 30000 nM.

`Cc1ccc(S(=O)(=O)N[C@H]2CNC[C@@H](C(=O)NCC(c3ccccc3)c3ccccc3)C2)cc1` gave an IC50 [1] of 500 nM.

Compound `Cc1ccc(S(=O)(=O)N[C@H]2CNC[C@@H](C(=O)NCC3c4ccccc4Oc4ccccc43)C2)cc1` (racemic) has an IC50 [1] of 90 nM.

For `COCCCCC1(CNC(=O)[C@@H]2CNC[C@H](NS(=O)(=O)c3ccc(C)cc3)C2)c2ccccc2Oc2ccccc21` [listing 1 of 2 here], the Activity [2] was “Dose-dependent effect”.

Work on `O=C(NCC1c2ccccc2Oc2ccccc21)C1CCCNC1` (racemic) yielded an inhibition [3] of 0%.

`Cc1ccc(S(=O)(=O)N[C@H]2CNC[C@@H](C(=O)NCC(c3ccccc3)c3ccccc3)C2)cc1` (racemic) showed an IC50 [1] of 1200 nM.

`COCCCCC1(CNC(=O)[C@@H]2CNC[C@H](NS(=O)(=O)c3ccc(C)cc3)C2)c2ccccc2Oc2ccccc21` [listing 2 of 2 here] gave an IC50 [1] of 3 nM, an IC50 [4] of 25 nM and an Activity [5] of 28 mmHg. It also gave an Activity [6] of 58 mmHg, a Time [7] of 7.8 h and a Time [8] of 3.1 h. It also gave an AUC(0-t) at 24 h [9] of 0.75 µM·h, a Cmax [10] of 222 nM and a Vd [11] of 5.3 L/kg. For the same compound, the clearance [12] was 43.3 mL/min/kg, the half-life [13] was 2.3 h and the bioavailability [14] was 18%. For the same compound, the “inhibition (INH)” value [15] was “tde”, the IC50 [16] was greater than 30000 nM and the IC50 [17] was greater than 30000 nM. For the same compound, the IC50 [18] was greater than 30000 nM, the IC50 [19] was greater than 30000 nM and the IC50 [20] was greater than 30000 nM. The IC50 [21] was greater than 30000 nM.

With `COCCCCC1(CNC(=O)C2CCCNC2)c2ccccc2Oc2ccccc21` (racemic) the IC50 [1] was 4000 nM.

Work on `COCCCCC1(CNC(=O)[C@@H]2CNC[C@H](NS(=O)(=O)c3ccc(C)cc3)C2)c2ccccc2Oc2ccccc21` (racemic) yielded an IC50 [1] of 4 nM.

Work on `CC(O)CN1CC2c3ccccc3Nc3ccccc3C2C1` (racemic) yielded an IC50 [1] greater than 100000 nM and a Kd [22] greater than 500000 nM.

In the case of `OC(CC1c2ccccc2Sc2ccccc21)CN1CCCC1` (racemic), the IC50 [1] is reported as greater than 100000 nM and the Kd [22] is reported as greater than 500000 nM.

For `COCCCCC1(CNC(=O)[C@H]2CNC[C@@H](NS(=O)(=O)c3ccc(C)cc3)C2)c2ccccc2Oc2ccccc21`, the IC50 [1] was 500 nM.
